Measured values as given in ChEMBL document CHEMBL1159110, “Mevalonate analogues as substrates of enzymes in the isoprenoid biosynthetic pathway of Streptococcus pneumoniae” (Bioorg Med Chem, 2010).
Calls of active or inactive are those of the source. No cut-off for these calls is given here.

Assays:
Streptococcus pneumoniae [1] = test: Activity of Streptococcus pneumoniae mevalonate kinase expressed in Escherichia coli by pyruvate kinase/lactate dehydrogenase coupled assay
Summary of the method: (§1)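 S. pneumoniae MK expressed in E. coli as His6-GST fusion, with tags removed. Lactone analogues were hydrolysed in 2.0 M LiOH (rt, 1 h), titrated to pH 7.0, and used as racemic acids. ADP formation was coupled to NADH oxidation (pyruvate kinase 10.0 units/ml, lactate dehydrogenase 20.0 units/ml), read continuously at 386 nm. Buffer: ATP 4.0 mM, MgCl2 5.0 mM, NADH 0.82 mM, PEP 1.0 mM, KCl 50 mM, β-mercaptoethanol 20.0 mM, Hepes/K+ 50 mM pH 8.0, 25 °C. Progress curves were compared with mevalonate.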

Streptococcus pneumoniae [2] = test: Activity of Streptococcus pneumoniae phosphomevalonate kinase expressed in Escherichia coli by pyruvate kinase/lactate dehydrogenase coupled assay
Summary of the method: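 S. pneumoniae PMK was expressed in E. coli as His6-GST fusion, with tags removed. Substrates were the phosphorylated analogues, compared with phosphomevalonate. ADP formation was linked 1:1 to NADH oxidation via pyruvate kinase (10.0 units/ml) and lactate dehydrogenase (20.0 units/ml), monitored at 386 nm. Conditions: ATP 4.0 mM, MgCl2 5.0 mM, NADH 0.82 mM, PEP 1.0 mM, KCl 50 mM, β-mercaptoethanol 20.0 mM, Hepes/K+ 50 mM pH 8.0, 25 °C.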

Streptococcus pneumoniae [3] = test: Activity of Streptococcus pneumoniae mevalonate kinase expressed in Escherichia coli assessed as enzyme activity by pyruvate kinase/lactate dehydrogenase coupled assay relative to mevalonate; summary of the method: as §1
[4] = Binding affinity to Streptococcus pneumoniae mevalonate kinase

Structure (SMILES)	Activity (Streptococcus pneumoniae [1])	Activity (Streptococcus pneumoniae [2])	Activity (Streptococcus pneumoniae [3])	Ki [4]
C#CC(O)(CCO)CC(=O)O (racemic)	Active	Active	–	–
C=C(C)C(O)(CCO)CC(=O)O (racemic)	–	–	< 0.0025%	–
C=CC(O)(CCO)CC(=O)O (racemic)	Active	Active	–	–
C=CCC(O)(CCO)CC(=O)O (racemic)	Active	Active	–	–
CC#CC(O)(CCO)CC(=O)O (racemic)	–	–	< 0.0025%	–
CC(C)C(O)(CCO)CC(=O)O (racemic)	–	–	< 0.0025%	–
CC(C)CC(O)(CCO)CC(=O)O (racemic)	Active	Active	–	–
CCC(O)(CCO)CC(=O)O (racemic)	Active	Active	–	–
CCCC(O)(CCO)CC(=O)O (racemic)	Active	Active	–	–
CCCCC(O)(CCO)CC(=O)O (racemic)	–	–	< 0.0025%	–
O=C(O)CC(O)(CCO)C1CC1 (racemic)	Active	Active	–	–
C[C@@](O)(CCOP(=O)(O)OP(=O)(O)O)CC(=O)O [DIPHOSPHOMELAVONATE]	–	–	–	500 nM
